# Source: PubChem (several laboratories)
# Most compounds without a hit are left out; they make up all but 2.9% or so of the library.
# NALP3 yeast inh – inhibitors of NALP3 inflammasome in yeast | 330,000 compounds, 0.39% hits | Yeast reconstituted NLRP3/ASC/caspase-1, beta-gal luminescence, 24 h | AID 2825 | inhibition, % at 10 µM;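 active = inhibition of 50% or more; inactive = inhibition below 50%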;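 also: plate controls were induced DMSO wells for no effect and uninduced yeast grown without galactose for full effect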
# VIM-2 inhibitor – blocks Pseudomonas aeruginosa VIM-2 metallo-beta-lactamase | purified VIM-2, nitrocefin hydrolysis, epi-absorbance fluorescence | inhibition, % at 5.6 µM | 290,000 compounds, 0.89% hits | AID 1527;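 active = inhibition above the mean of all tested compounds plus 3 SD, cutoff set per screening run, cut at about 7.5% in these data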;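 also: red hydrolysis product quenches plate fluorescence so inhibitors raise well fluorescence; 0% = enzyme with DMSO and 100% = DMSO without enzyme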
# NALP1 inh – inhibitors of NALP1 inflammasome in yeast; S. cerevisiae NALP1/ASC/caspase-1 growth, X-gal OD620, 72 h; inhibition, % at 10 µM; 280,000 compounds, 0.61% hits; in the data active = inhibition mostly above about 24%, no sharp cut-off; inactive = mostly below about 32%
# SUMO Mot1 rescue – blocks SUMOylation pathway, rescuing yeast Mot1-301 growth. growth rescue, % at 18.8 µM. 320,000 compounds, 1% hits. S. cerevisiae Mot1-301 growth rescue, ATP luminescence, 38.5C; percent above DMSO median, 100 means doubled;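 active = every valid replicate shows activation above 250% relative to neutral control wells; inactive = the rest, any valid replicate at or below 250%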;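 also: OY570 slx delta 5 strain wells were the positive control but not used for scaling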
# PolyA inh – blocks polyadenylation in yeast reporter cells; S. cerevisiae SKY197-pL101 polyadenylation reporter, beta-gal luminescence; efflux-impaired pdr1/pdr3 knockout yeast; score 100 = 6 SD above DMSO; activity score, % at 12 µM; 300,000 compounds, 0.02% hits; AID 1875;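 active = lowest replicate activity score at least 50, where 100 means six control SD above control mean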;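 also: yeast exposed to compound for 9 h at 30 °C; higher score means more reporter readthrough which indicates perturbed polyadenylation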
# IMP-1 inh – blocks Pseudomonas aeruginosa IMP-1 metallo-beta-lactamase | purified IMP-1, nitrocefin hydrolysis, epi-absorbance fluorescence | 290,000 compounds, 0.45% hits | AID 1556 | inhibition, % at 5.6 µM;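 active = inhibition above the mean plus 3 SD of all compounds in the same screening run, cut at about 4.5% in these data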;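 also: 0% = IMP-1 with DMSO and 100% = DMSO wells lacking enzyme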
#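 system = purified recombinant IMP-1 beta-lactamase | amount = 0.2 nM IMP-1, as dispensed | medium = HEPES buffer pH 7.1 with ZnSO4 and Brij 35 | times = 25 °C, 15 min preincubation, 25 min reaction | detection = plate fluorescence quenching by hydrolysis product, ex 480/em 530 nm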
# Starred values were filed as active, the others as inactive; · = no result shown.
SMILES,NALP3 yeast inh,VIM-2 inhibitor,NALP1 inh,SUMO Mot1 rescue,PolyA inh,IMP-1 inh
Cc1c(CC(=O)N[C@@H](C)C(=O)O)c(=O)oc2c(C)c3occ(-c4ccccc4)c3cc12,-3,10*,1,-16,5,-2
CSc1nnc2c(n1)OC(C1CC=C(C)CC1)Nc1ccccc1-2 (stereo not drawn),·,·,16,·,·,·
S=c1[nH]nc(-c2ccncc2)n1CC1CCCO1 (stereo not drawn),10,11*,4,-1,-4,-6
CCCN(C(=O)c1cccc(-n2cccc2)c1)c1c(N)n(Cc2ccccc2)c(=O)[nH]c1=O,10,·,·,-9,-13,·
CC1Cc2cc(S(=O)(=O)N3CCC(C(=O)Nc4ccccn4)CC3)ccc2N1C(=O)C1CCC1 (stereo not drawn),4,5,6,-10,-22,-3
FC(F)(F)c1ccccc1-n1c(-c2ccco2)n[nH]c1=S,15,9.9*,1,3,-11,-1
CC(=O)NC(CC(=O)OCc1ccc([N+](=O)[O-])cc1)c1ccccc1 (stereo not drawn),-12,-2,11,497*,11,-2
CCN1CNC(=S)N(c2ccccc2C)C1,4,2,16,-32,2,0
O=C(Nc1nccs1)c1ccc(S(=O)(=O)N2CCCCC2)cc1,15,0,·,-7,-12,-1
COc1cccc(NC(=O)C2(S(=O)(=O)c3ccc(Cl)cc3)CC2)c1,12,-1,·,-6,30,-1
O=C(CCCN=C1NS(=O)(=O)c2ccccc21)OCC(=O)c1ccccc1Cl,18,·,·,-20,16,·
O=C1N=c2ccccc2=C1c1sc(Nc2ccc(O)cc2)nc1O,·,-4,13,·,·,5.1*
COCCN(C(=O)C1CCN(C(=O)c2ccccc2C)CC1)c1c(N)n(CC(C)C)c(=O)[nH]c1=O,18,·,·,16,·,·
COc1ccc([C@@H]2[C@@H]3C(=O)N(C(C)(C)C)C(=O)[C@@H]3[C@]3(C)C(=O)N(c4cccc(C)c4)C(=O)N23)cc1,13,0,-3,280*,21,-1
CCN(CC)CCNC(=O)CSc1c2c(nc3cc(Cl)ccc13)CCCC2,3,8.4*,14,31,-8,-1
CCCN(CC(=O)Nc1ccc(F)c(F)c1F)C(=O)c1ccc(N2CCCC2=O)cc1,0,·,·,-5,·,·
O=C(COC(=O)c1ccc([N+](=O)[O-])o1)Nc1ccc(Br)cc1F,2,·,·,337*,·,·
Cc1cc(Br)ccc1OCCCCN1CCC(C)CC1,12,-2,56*,115,-59,-2
O=C(CSc1nnc(NC(=O)c2cccc(F)c2)s1)NC1CCCC1,-8,11*,14,-26,14,-2
O=C(C[C@H]1C/C=C\CC[C@@H](Cc2ccc(F)cc2)C(=O)OC[C@H]2CCCN2C1=O)N[C@@H](CO)Cc1ccccc1,16,·,·,14,·,·
O=C(Nc1cccc2ccccc12)NC1CCCCC1O (stereo not drawn),3,·,·,-1,-2,·
COc1ccc(/C=N/Nc2nc(C(=O)O)cs2)cc1,22,-5,-18,-4,15,-4
O=C(c1ccccc1)c1ccc(OCC(O)CN2CCN(Cc3ccccc3)CC2)cc1 (stereo not drawn),14,-2,29,253,-8,-2
COc1cc(/C=C2/SC(=S)N(CC(=O)O)C2=O)ccc1OCC(=O)Nc1ccc(C)c(C)c1,16,-1,10,-7,-4,7.5*
Cc1nc(N)sc1-c1csc(Nc2ncccn2)n1,·,2,-11,·,10,27*
SMILES,NALP3 yeast inh,VIM-2 inhibitor,NALP1 inh,SUMO Mot1 rescue,PolyA inh,IMP-1 inh
CCOc1ccc(N2CC(C(=O)NC3CCCC3)CC2=O)cc1 (stereo not drawn),14,-1,-2,2,-1,-1
CC(=O)c1cccc(NC(=O)CN(C)S(=O)(=O)c2cccc3nsnc23)c1,3,1,32*,30,3,-1
CN(CC(=O)Nc1cccc(F)c1)C(=O)CNS(=O)(=O)c1ccc(N(C)C)c([N+](=O)[O-])c1,13,·,·,-23,-1,·
COC(=O)c1nc(N)sc1-c1ccc(Cl)c(Cl)c1,13,-3,·,10,-20,-3
Cc1nc(CS(=O)(=O)c2ccccn2)sc1C(=O)NNC(=O)c1ccc(Cl)cc1,-6,-3,·,-5,3,-1
c1ccc(-n2nnnc2Oc2ccc(-n3ccnc3)cc2)cc1,35,11*,2,688,-11,-4
Cc1csc(C(=O)O)c1NC(=O)c1ccc(F)cc1,6,-1,-5,-8,26,-2
O=C(c1ccc(NS(=O)(=O)c2ccc(Cl)c(Cl)c2)cc1)N1CCOCC1,0,·,·,·,·,·
COc1cc(OC)cc(C(=O)c2c(C)c(C#N)c3ccccn23)c1,28,7.8*,13,·,-4,-2
O=C(Nc1ccc(F)cc1)C1CCN(C(=O)c2ccc(F)cc2)CC1,6,·,·,3,·,·
Fc1ccc(-c2nc3ccccc3[nH]2)cc1,41,-2,36*,-9,10,-3
C[C@H]1CNC(=O)C(=O)N1C[C@H](Cc1ccc(O)cc1)NC(=O)CC12CC3CC(CC(C3)C1)C2,3,-2,12,0,-14,8.4*
Cc1ccc(S(=O)(=O)NCCC(=O)NC2CCCCCC2)cc1,18,·,·,·,·,·
Cc1c(OC(C)C(=O)N[C@H](C(=O)O)c2ccccc2)ccc2c3c(c(=O)oc12)CCCC3 (stereo partly drawn),12,7.8*,10,10,-5,-4
CC(=O)Nc1ccc(S(=O)(=O)N(C)CC(=O)Nc2cccc(S(=O)(=O)N3CCCC3)c2)cc1,2,·,·,-10,-1,·
COc1ccc(OC)c(-n2cnc3cc(C(=O)NCCCN4CCOCC4)ccc32)c1,5,4,23*,-14,14,-2
CCOC(=O)CSc1nc2ccccc2c(=O)n1CC,13,0,32,-8,-12,3
CCN1CCN(C(=O)Cn2nc(C)c3sc4ccccc4c3c2=O)CC1,6,9.3*,8,-8,4,-1
Cc1c(C(=O)N2CCCCC2)c(S(=O)(=O)Nc2cccc(Br)c2)c(C)n1C,1,0,2,0,-13,-4
Cc1cc(C)c(CN2CCC(CO)(CCOc3ccccc3)CC2)cc1C,22,-2,22,2,-5,0
COc1ccccc1Nc1nc(-c2sc(N)nc2C)cs1,3,-2,-7,-8,-5,-3
CCOc1ccc(/C=N/NC(=O)CN2CCCCC2)cc1OCC,15,-3,-7,-8,-17,-3
COc1ccc(CNC(=O)c2cc3c(=O)n4cccc(C)c4nc3n(CC3CCCO3)c2=N)cc1 (stereo not drawn),25,3,36*,12,10,-2
